# Results pooled from the literature.
# Lines come from different studies, so protocols differ.
# Target: High affinity nerve growth factor receptor (NTRK1, Homo sapiens, UniProt P04629)
Structure (SMILES),assay,setting,remaining binding [%]
N#CC1(c2ccccn2)CCN(Cc2cc(C(=O)N3CCCC3)c(=O)n3ccccc23)CC1,"cell-free assay, competition with immobilised ligand",1 µM,100
C[C@H]1CCN(c2nccc(-c3cnn4ncccc34)n2)C1,binding,1 µM,68
N#Cc1ccccc1CSc1nnc2c(n1)[nH]c1ccccc12,"binding, competition with immobilised ligand",10 µM,98
COc1cnc(Nc2cccc(S(N)(=O)=O)c2)nc1N1CCN(c2ccccc2)CC1,"binding, competition with immobilised ligand",1 µM,58
COc1ccnn2ncc(-c3ccnc(N(C)C)n3)c12,binding,1 µM,79
COc1ncc2cc3ccccc3nc2c1C#N,"cell-free assay, competition with immobilised ligand",5 µM,100
Cc1cc(-n2nc(Cc3cc(F)cc(C(F)(F)F)c3)nc2C)ccc1C(N)=O,"cell-free assay, competition with immobilised ligand",1 µM,97
c1cncc(-c2cccc(Nc3nccc(NC4CCCCC4)n3)c2)c1,"binding, competition with immobilised ligand",10 µM,5.3
CC1CCCN1c1nccc(-c2cnn3ncccc23)n1 (stereo not shown),binding,1 µM,87
O=C(Nc1c[nH]nc1C(=O)NC1CCNCC1)c1cc(F)cc(F)c1,"binding, competition with immobilised ligand",1 µM,100
N[C@@H]1CCN(c2nccc(-c3cnn4ncccc34)n2)C1,binding,1 µM,93
Cc1cc(Nc2nccc(C)n2)cc(-c2cnc([C@@]3(O)CC[C@H](C(=O)O)C(C)(C)C3)s2)c1,"binding, competition with immobilised ligand",1 µM,30.2
Cc1cnc(Nc2ccc(C(=O)N3CCC(N4CCCC4)CC3)cc2)nc1-c1cc2ccccc2s1,"binding, competition with immobilised ligand",1 µM,0.3
Cc1cnn2ncc(-c3ccnc(N(C)C)n3)c2c1,binding,1 µM,80
CN(C(=O)c1ccccc1)c1cc(N(C)c2ccc3c(c2)CCc2ccc(C(=O)NCCN4CCOCC4)cc2C3=O)ccc1F,"cell-free assay, competition with immobilised ligand",1 µM,79
O=C(NCCCN1CCOCC1)c1ccc(Nc2nccc(-c3cc4ccccc4s3)n2)cc1,"binding, competition with immobilised ligand",1 µM,19
